Our source for the inhibition, IC50 and ED50 values is ChEMBL document CHEMBL1124773, “(Phosphinyloxy)acyl amino acid inhibitors of angiotensin converting enzyme. 2. Terminal amino acid analogues of (S)-1-[6-amino-2 [[hydroxy(4-phenylbutyl)phosphinyl]oxy]-1-oxohexyl]-L-proline” (J Med Chem, 1990).

Molecules are shown by their SMILES.

In assay [1] the target is T1, Angiotensin-converting enzyme (Rattus norvegicus) (UniProt P47820).
T1 sequence (whole entry): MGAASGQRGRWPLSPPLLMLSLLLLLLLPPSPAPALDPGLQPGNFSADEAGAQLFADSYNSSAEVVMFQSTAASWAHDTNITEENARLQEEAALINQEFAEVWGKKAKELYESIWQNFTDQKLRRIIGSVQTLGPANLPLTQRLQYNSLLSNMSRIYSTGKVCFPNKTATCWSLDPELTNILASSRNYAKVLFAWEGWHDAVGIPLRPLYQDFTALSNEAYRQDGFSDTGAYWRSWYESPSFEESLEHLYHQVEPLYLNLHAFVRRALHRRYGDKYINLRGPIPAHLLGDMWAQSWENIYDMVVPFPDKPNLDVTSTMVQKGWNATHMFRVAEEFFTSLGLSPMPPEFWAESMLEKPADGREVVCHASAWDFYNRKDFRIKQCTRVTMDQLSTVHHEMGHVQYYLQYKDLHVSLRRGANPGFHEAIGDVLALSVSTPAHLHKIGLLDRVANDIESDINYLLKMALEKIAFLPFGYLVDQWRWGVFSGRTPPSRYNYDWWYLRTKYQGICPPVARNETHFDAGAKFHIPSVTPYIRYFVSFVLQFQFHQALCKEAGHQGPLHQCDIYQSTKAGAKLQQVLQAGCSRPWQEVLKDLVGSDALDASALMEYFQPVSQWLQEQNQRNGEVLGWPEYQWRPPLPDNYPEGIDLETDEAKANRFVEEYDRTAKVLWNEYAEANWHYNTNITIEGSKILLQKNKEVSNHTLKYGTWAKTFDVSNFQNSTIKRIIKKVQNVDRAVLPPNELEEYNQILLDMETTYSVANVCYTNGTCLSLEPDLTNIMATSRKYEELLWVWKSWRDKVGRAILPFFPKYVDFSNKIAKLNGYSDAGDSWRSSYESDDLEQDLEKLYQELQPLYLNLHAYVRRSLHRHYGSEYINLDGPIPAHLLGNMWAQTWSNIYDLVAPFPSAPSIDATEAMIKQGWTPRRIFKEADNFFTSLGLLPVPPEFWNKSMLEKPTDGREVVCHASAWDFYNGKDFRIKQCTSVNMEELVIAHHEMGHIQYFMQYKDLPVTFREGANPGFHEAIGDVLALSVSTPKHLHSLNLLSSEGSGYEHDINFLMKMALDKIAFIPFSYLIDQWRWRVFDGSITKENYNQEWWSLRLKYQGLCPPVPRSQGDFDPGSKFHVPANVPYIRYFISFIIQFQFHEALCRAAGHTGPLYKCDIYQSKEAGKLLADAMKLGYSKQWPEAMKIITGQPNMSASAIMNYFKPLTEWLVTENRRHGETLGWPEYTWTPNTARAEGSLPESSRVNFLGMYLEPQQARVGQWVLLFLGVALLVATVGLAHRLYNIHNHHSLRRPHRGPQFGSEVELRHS
Put plainly: In vivo oral activity in normotensive rat and percent maximal inhibition of the angiotensin I pressor response. Format: functional, organism-based. The procedure, abridged:
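Catheterized conscious, unrestrained male Sprague-Dawley rats (225–275 g), recovered ≥2 weeks. […] Oral dose in 0.1 mL water, 5% NaHCO3 or 1% agar suspension. Aortic pressure read by transducer for up to 280 min. Maximum % inhibition is the mean of four animals per dose.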

Assay [2] addresses T2, Angiotensin-converting enzyme (Oryctolagus cuniculus, UniProt P12822).
T2 sequence (P12822 whole entry): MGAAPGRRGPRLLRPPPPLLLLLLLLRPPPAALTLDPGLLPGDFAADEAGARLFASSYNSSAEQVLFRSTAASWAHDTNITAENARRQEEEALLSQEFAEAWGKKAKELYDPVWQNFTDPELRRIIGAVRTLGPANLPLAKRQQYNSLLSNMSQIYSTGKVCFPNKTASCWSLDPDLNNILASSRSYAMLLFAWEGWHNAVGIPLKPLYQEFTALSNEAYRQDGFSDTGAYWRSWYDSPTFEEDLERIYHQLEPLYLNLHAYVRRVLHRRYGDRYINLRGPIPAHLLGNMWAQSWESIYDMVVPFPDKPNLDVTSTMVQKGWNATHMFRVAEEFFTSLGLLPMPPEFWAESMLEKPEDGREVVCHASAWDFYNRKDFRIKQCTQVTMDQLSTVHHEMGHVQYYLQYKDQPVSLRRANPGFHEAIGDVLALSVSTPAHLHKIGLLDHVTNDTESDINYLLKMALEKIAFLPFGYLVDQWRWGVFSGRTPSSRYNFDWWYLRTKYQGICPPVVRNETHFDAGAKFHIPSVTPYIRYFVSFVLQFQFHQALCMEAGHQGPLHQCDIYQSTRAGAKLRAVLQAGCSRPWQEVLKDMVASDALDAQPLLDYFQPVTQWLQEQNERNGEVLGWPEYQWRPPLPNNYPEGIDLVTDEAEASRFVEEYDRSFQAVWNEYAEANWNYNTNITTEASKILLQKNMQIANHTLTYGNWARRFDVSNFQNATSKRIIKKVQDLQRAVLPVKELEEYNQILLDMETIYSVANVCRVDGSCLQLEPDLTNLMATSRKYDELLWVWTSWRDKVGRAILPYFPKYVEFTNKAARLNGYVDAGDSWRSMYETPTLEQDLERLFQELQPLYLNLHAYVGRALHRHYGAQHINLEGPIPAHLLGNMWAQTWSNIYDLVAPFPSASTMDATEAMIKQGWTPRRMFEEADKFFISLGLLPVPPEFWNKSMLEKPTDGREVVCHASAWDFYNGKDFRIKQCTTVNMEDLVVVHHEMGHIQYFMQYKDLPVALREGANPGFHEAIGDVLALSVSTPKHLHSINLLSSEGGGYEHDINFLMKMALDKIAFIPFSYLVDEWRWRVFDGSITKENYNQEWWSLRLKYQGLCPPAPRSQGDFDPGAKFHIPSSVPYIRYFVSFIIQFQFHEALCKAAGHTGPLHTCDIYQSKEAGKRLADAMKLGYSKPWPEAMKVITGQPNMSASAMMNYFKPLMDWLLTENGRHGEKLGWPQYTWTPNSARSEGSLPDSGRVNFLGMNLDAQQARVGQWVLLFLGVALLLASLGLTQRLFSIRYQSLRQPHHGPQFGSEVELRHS
Put plainly: Evaluated for inhibitory activity against rabbit lung angiotensin I converting enzyme (ACE) using hippuryl-histidyl-leucine as substrate. The following applies: read-out: I50.

Assay [3] addresses T1, Angiotensin-converting enzyme (Rattus norvegicus). Put plainly: In vivo dose required to produce 50% inhibition against angiotensin I in normotensive rat after intravenous administration. The class given is functional, organism-based. The procedure, abridged:
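Conscious, unrestrained male Sprague-Dawley rats (225–275 g) with indwelling aortic and vena caval catheters, recovered ≥2 weeks. […] Compound given iv in 0.1 mL water or 5% NaHCO3, responses followed up to 70 min. Maximum % inhibition is the mean of four rats per dose; ED50 interpolated from plots of ≥3 doses.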

For the compound `NCCCC[C@H](OP(=O)(O)CCCCc1ccccc1)C(=O)N(CC(=O)O)c1ccccc1`, in assay [1], the inhibition – broadly, the percentage by which the read-out fell short of the control – was 53%. Also, in assay [2], the IC50 came out at 29 nM. Further, the 50% effect level in assay [3] (ED50) was put at a dose of 0.136 µmol/kg.

`NCCCC[C@H](OP(=O)(O)CCCCc1ccccc1)C(=O)N(CC(=O)O)C1Cc2ccccc2C1`: the IC50 in assay [2] worked out at 27 nM. For the same compound, the ED50 (in general, the midpoint of the dose-response relation) in assay [3] was 0.196 µmol/kg.
